According to ChEMBL document CHEMBL1137305, “High antiplasmodial activity of novel plasmepsins I and II inhibitors” (J Med Chem, 2006):
Activity calls are given as the source filed them. The rule behind the calls is not given here.

Experiments:
[1] = molecular target: Cathepsin D (Homo sapiens) (UniProt P07339); experiment: Inhibition of human cathepsin D at 100 uM
[2] = molecular target: Plasmepsin I (Plasmodium falciparum, UniProt P39898); experiment: Inhibition of Plasmodium falciparum recombinant PLM1
How it was run: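 Recombinant proPfPLM I from E. coli BL21 Star (DE3) pLysS inclusion bodies, refolded and purified by anion exchange and size exclusion. Initial rates of cleavage of chromogenic Lys-Pro-Ile-Leu-Phe-Nph-Arg-Leu read spectrophotometrically. Ki from fits: Morrison competitive tight-binding equation, or for weaker binders at least six substrate and two or more inhibitor levels, competitive model.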

[3] = molecular target: Plasmepsin II (Plasmodium falciparum, UniProt P46925); experiment: Inhibition of Plasmodium falciparum recombinant PLM2
How it was run: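 Recombinant pro-PLM II (E. coli BL21(DE3) pLysS, refolded from inclusion bodies) activated in 100 mM sodium acetate pH 4.7, 37 °C, 90 min. Cleavage of Lys-Glu-Phe-Val-Phe-NPhe-Ala-Leu-Lys followed at 300 nm. Inhibitors at 1-100 nM, 1% DMSO final. Ki from IC50 via Cheng-Prusoff using Michaelis-Menten Km. Mean ± SD, at least two experiments in triplicate.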

[4] = system: Plasmodium falciparum; experiment: Antiplasmodial activity against chloroquine-sensitive Plasmodium falciparum D10; assay type: functional, organism-based
How it was run: (§1)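 P. falciparum (D10 and W2) grown in human A+ red cells, RPMI 1640 with 10% heat-inactivated A+ plasma, 37 °C, 1% O2/5% CO2/94% N2. Asynchronous cultures, 1-1.5% parasitemia, 1% hematocrit, exposed to serial dilutions (DMSO <1% final) for 72 h. IC50 is the mean of ≥3 experiments in duplicate.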

[5] = system: Plasmodium falciparum; experiment: Antiplasmodial activity against chloroquine-resistant Plasmodium falciparum W2; assay type: functional, organism-based; how it was run: as §1
[6] = molecular target: Plasmepsin II (Plasmodium falciparum) (UniProt P46925); experiment: Inhibition of Plasmodium falciparum PLM2-induced human hemoglobin cleavage by SDS-PAGE
How it was run: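 Hemoglobin (10 µg) digested by preactivated recombinant PLM II (200 ng) in 100 mM sodium acetate, pH 4.7, 37 °C, with vehicle or inhibitor for 0, 10, 30 and 60 min. Stopped with SDS loading dye, boiled 5 min, resolved on 18% polyacrylamide gel.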

[7] = molecular target: Cathepsin D (Homo sapiens) (UniProt P07339); experiment: Inhibition of human cathepsin D at 2 uM
[8] = molecular target: Cathepsin D (Homo sapiens) (UniProt P07339); experiment: Inhibition of human cathepsin D at 5 uM
[9] = Cytotoxicity against human skin fibroblast at 100 uM by MTT assay; assay type: cell-based
How it was run: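 Primary human skin-biopsy fibroblasts, 8 × 10⁴ per well, grown in DMEM with 10% fetal calf serum, 1% penicillin/streptomycin and 1% L-glutamine. Proliferation followed by MTT test with or without compounds up to 100 µM.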

Sequence of Plasmepsin I (P39898 whole entry): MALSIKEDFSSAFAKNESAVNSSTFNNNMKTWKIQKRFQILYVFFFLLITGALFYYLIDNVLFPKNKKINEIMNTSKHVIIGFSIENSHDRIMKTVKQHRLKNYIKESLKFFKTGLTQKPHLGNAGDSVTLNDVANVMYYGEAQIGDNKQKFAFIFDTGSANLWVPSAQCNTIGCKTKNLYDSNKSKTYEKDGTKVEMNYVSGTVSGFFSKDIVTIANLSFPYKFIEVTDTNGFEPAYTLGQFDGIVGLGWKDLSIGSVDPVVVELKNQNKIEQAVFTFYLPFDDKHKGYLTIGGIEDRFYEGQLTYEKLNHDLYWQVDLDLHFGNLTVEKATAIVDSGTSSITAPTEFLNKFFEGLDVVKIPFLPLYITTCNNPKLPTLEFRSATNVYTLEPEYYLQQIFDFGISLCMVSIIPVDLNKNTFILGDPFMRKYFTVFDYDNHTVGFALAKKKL
Sequence of Plasmepsin II (Plasmodium falciparum) (P46925 125-453 limits assumed): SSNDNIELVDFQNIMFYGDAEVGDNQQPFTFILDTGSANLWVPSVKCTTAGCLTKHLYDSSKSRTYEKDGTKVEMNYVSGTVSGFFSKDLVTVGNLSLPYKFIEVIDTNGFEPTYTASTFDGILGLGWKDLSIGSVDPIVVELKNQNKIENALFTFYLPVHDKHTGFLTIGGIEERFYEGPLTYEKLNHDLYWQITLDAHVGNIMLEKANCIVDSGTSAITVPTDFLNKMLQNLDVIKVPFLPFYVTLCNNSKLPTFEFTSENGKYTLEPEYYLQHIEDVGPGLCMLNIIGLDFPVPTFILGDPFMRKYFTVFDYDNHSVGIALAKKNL
Sequence of Cathepsin D (Homo sapiens) (P07339 65-162 limits assumed): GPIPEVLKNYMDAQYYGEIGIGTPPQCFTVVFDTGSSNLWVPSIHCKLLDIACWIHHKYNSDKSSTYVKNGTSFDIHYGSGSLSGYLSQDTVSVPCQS
Sequence of Cathepsin D (Homo sapiens) (P07339 169-412 limits assumed): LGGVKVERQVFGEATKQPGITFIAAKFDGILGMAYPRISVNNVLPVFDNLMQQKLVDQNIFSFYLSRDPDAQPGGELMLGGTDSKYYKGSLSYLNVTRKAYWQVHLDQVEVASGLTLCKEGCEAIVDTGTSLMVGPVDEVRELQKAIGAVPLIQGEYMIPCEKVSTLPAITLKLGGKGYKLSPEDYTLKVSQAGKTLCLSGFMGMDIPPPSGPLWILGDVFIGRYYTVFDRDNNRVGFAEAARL
Sequence of Plasmepsin II (P46925 whole entry): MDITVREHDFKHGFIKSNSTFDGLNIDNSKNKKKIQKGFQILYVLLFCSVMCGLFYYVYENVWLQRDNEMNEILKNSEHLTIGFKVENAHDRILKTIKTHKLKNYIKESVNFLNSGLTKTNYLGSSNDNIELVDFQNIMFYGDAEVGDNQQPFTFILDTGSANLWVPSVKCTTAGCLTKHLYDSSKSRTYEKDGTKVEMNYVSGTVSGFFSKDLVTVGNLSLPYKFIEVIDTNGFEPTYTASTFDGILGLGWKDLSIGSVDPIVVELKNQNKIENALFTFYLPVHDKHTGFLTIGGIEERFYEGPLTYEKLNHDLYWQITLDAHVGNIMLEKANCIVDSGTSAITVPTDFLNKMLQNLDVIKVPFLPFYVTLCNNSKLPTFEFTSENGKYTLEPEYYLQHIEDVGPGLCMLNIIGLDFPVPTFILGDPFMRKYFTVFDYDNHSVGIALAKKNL

Structure (SMILES) | inhibition [1] | Ki [2] | Ki [3] | IC50 [4] | IC50 [5] | Activity [6] | inhibition [7] | inhibition [8] | Activity [9]
CCCCNC(=O)C[C@H](O)[C@H](CC(C)C)NC(=O)[C@@H](NC(=O)c1ccc(Oc2ccc(C(=O)N[C@@H](CC(C)C)C(=O)N[C@@H](CCCCNC(=O)OC(C)(C)C)C(=O)OCCC)cc2)cc1)C(C)CC (some centres not stated) | 37% | 0.017 µM | 0.011 µM | 0.1 µM | 0.1 µM | Active | – | – | –
CCCCNC(=O)C[C@H](O)[C@H](CC(C)C)NC(=O)[C@@H](NC(=O)c1ccc(Oc2ccc(C(=O)N[C@@H](CC(C)C)C(=O)N[C@@H](CC(C)C)C(=O)NCCCC(C)Nc3cc(OC)cc4cccnc34)cc2)cc1)C(C)CC (some centres not stated) | – | 0.058 µM | 0.103 µM | 3.6 µM | 1.7 µM | – | – | – | –
CCCCNC(=O)C[C@H](O)[C@H](CC(C)C)NC(=O)[C@@H](NC(=O)c1ccc(Oc2ccc(C(=O)N[C@@H](CC(C)C)C(=O)NCCCC(C)Nc3cc(OC)cc4cccnc34)cc2)cc1)[C@@H](C)CC (some centres not stated) | – | 0.765 µM | 0.0121 µM | 0.7 µM | 0.5 µM | Active | 30% | – | –
CCCCNC(=O)C[C@H](O)[C@H](CC(C)C)NC(=O)[C@@H](NC(=O)c1ccc(Oc2ccc(C(=O)N[C@@H](CC(C)C)C(=O)N[C@@H](C)C(=O)NCCCC(C)Nc3cc(OC)cc4cccnc34)cc2)cc1)[C@@H](C)CC (some centres not stated) | – | 0.074 µM | 0.0263 µM | 0.2 µM | 0.3 µM | Active | – | 50% | 15%
CCCCNC(=O)C[C@H](O)[C@H](CC(C)C)NC(=O)[C@@H](NC(=O)c1ccc(Oc2ccc(C(=O)NCCCC(C)Nc3cc(OC)cc4cccnc34)cc2)cc1)[C@@H](C)CC (some centres not stated) | – | 0.081 µM | 0.0112 µM | 2.2 µM | 2 µM | – | – | – | –
CCCCNC(=O)C[C@H](O)[C@H](CC(C)C)NC(=O)[C@@H](NC(=O)c1ccc(Oc2ccc(C(=O)N[C@@H](CC(C)C)C(=O)N[C@@H](CCCCN)C(=O)OCCC)cc2)cc1)C(C)CC (some centres not stated) | – | 0.011 µM | 0.0099 µM | 4.5 µM | 3.8 µM | – | – | – | –
CCCCNC(=O)C[C@H](O)[C@H](CC(C)C)NC(=O)[C@@H](NC(=O)COc1ccc2ccccc2c1)[C@@H](C)CC | – | 0.727 µM | 0.0589 µM | 22.7 µM | 15.4 µM | – | – | – | –
CCCCNC(=O)C[C@H](O)[C@H](CC(C)C)NC(=O)[C@@H](NC(=O)c1ccc(Oc2ccc(C(=O)N[C@@H](C)C(=O)N[C@@H](C)C(=O)NCCCC(C)Nc3cc(OC)cc4cccnc34)cc2)cc1)[C@@H](C)CC (some centres not stated) | – | 0.001 µM | 0.0039 µM | 1.3 µM | 1.2 µM | – | – | – | –
CCCCNC(=O)C[C@H](O)[C@H](CC(C)C)NC(=O)[C@@H](NC(=O)c1ccc(Oc2ccc(C(=O)N[C@@H](CC(C)C)C(=O)N[C@@H](CCCCNC(=O)OC(C)(C)C)C(=O)NCCCC(C)Nc3cc(OC)cc4cccnc34)cc2)cc1)C(C)CC (some centres not stated) | – | 0.23 µM | 0.403 µM | 4.05 µM | 3.5 µM | – | – | – | –
CCCCNC(=O)C[C@H](O)[C@H](CC(C)C)NC(=O)[C@@H](NC(=O)c1ccc(Oc2ccc(C(=O)N[C@@H](C)C(=O)N[C@@H](CCCCN)C(=O)NCCCC(C)Nc3cc(OC)cc4cccnc34)cc2)cc1)[C@@H](C)CC (some centres not stated) | – | 0.033 µM | 0.0106 µM | 0.8 µM | 1.4 µM | – | – | – | –
